Laboratory results: ChEMBL document CHEMBL2203015, “Synthesis and biological evaluation of 5-aryloxypyrazole derivatives bearing a rhodanine-3-aromatic acid as potential antimicrobial agents” (Bioorg Med Chem Lett, 2012)
In brackets after ≈: the same amount, converted by molar mass. Activity calls are given as the source filed them. The rule behind the calls is not given here.

How the values were obtained:
Staphylococcus aureus [1] = assay: Potency index, ratio of MIC for norfloxacin to MIC for compound against quinolone-resistant Staphylococcus aureus CCARM 3519 incubated for 24 hrs serial dilution method; assay type: functional
Staphylococcus aureus [2] = assay: Antibacterial activity against Staphylococcus aureus KCTC 503 incubated for 24 hrs serial dilution method; assay type: functional; conditions: KCTC 503, 24 h
Staphylococcus aureus [3] = assay: Antibacterial activity against Staphylococcus aureus RN 4220 incubated for 24 hrs serial dilution method; assay type: functional; conditions: RN 4220, 24 h
Staphylococcus aureus [4] = assay: Potency index, ratio of MIC for oxacillin to MIC for compound against multidrug-resistant Staphylococcus aureus CCARM 3167 incubated for 24 hrs serial dilution method; assay type: functional
Staphylococcus aureus [5] = assay: Antibacterial activity against quinolone-resistant Staphylococcus aureus CCARM 3519 incubated for 24 hrs serial dilution method; assay type: functional; conditions: CCARM 3519, 24 h
Staphylococcus aureus [6] = assay: Antibacterial activity against Staphylococcus aureus KCTC 209 incubated for 24 hrs serial dilution method; assay type: functional; conditions: KCTC 209, 24 h
Staphylococcus aureus [7] = assay: Antibacterial activity against multidrug-resistant Staphylococcus aureus CCARM 3167 incubated for 24 hrs serial dilution method; assay type: functional; conditions: CCARM 3167, 24 h
Staphylococcus aureus [8] = assay: Potency index, ratio of MIC for oxacillin to MIC for compound against quinolone-resistant Staphylococcus aureus CCARM 3505 incubated for 24 hrs serial dilution method; assay type: functional
Staphylococcus aureus [9] = assay: Antibacterial activity against quinolone-resistant Staphylococcus aureus CCARM 3505 incubated for 24 hrs serial dilution method; assay type: functional; conditions: CCARM 3505, 24 h
Staphylococcus aureus [10] = assay: Antibacterial activity against multidrug-resistant Staphylococcus aureus CCARM 3506 incubated for 24 hrs serial dilution method; assay type: functional; conditions: CCARM 3506, 24 h
Staphylococcus aureus [11] = assay: Potency index, ratio of MIC for norfloxacin to MIC for compound against quinolone-resistant Staphylococcus aureus CCARM 3505 incubated for 24 hrs serial dilution method; assay type: functional
Staphylococcus aureus [12] = assay: Potency index, ratio of MIC for oxacillin to MIC for compound against quinolone-resistant Staphylococcus aureus CCARM 3519 incubated for 24 hrs serial dilution method; assay type: functional
Staphylococcus aureus [13] = assay: Potency index, ratio of MIC for norfloxacin to MIC for compound against multidrug-resistant Staphylococcus aureus CCARM 3167 incubated for 24 hrs serial dilution method; assay type: functional
Staphylococcus aureus [14] = assay: Potency index, ratio of MIC for norfloxacin to MIC for compound against multidrug-resistant Staphylococcus aureus CCARM 3506 incubated for 24 hrs serial dilution method; assay type: functional
Escherichia coli [15] = assay: Antibacterial activity against Escherichia coli 1356 incubated for 24 hrs serial dilution method; assay type: functional; conditions: Escherichia coli, 1356, 24 h
Staphylococcus aureus [16] = assay: Potency index, ratio of MIC for oxacillin to MIC for compound against multidrug-resistant Staphylococcus aureus CCARM 3506 incubated for 24 hrs serial dilution method; assay type: functional
HeLa [17] = assay: Toxicity against human HeLa cells at 1 ug/ml incubated for 48 hrs by MTT assay; assay type: cell-based
In short: (§1)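 HeLa cells kept in DMEM with 10% FBS and penicillin-streptomycin (100 U/mL) at 37 °C, 5% CO₂, split with 0.25% trypsin at 80–90% confluence. After 3 passages, about 1 × 10⁴ cells per well were seeded and left overnight to attach. Compound exposure 48 h. MTT (5 mg/mL in PBS) added for 4 h, formazan dissolved in DMSO, OD read at 570 nm.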

[18] = Toxicity against human HeLa cells incubated for 48 hrs by MTT assay; assay type: cell-based; in short: as §1
HeLa [19] = assay: Toxicity against human HeLa cells at 2 ug/ml incubated for 48 hrs by MTT assay; assay type: cell-based; in short: as §1
Staphylococcus aureus [20] = assay: Antibacterial activity against multidrug-resistant Staphylococcus aureus CCARM 3506 at 64 ug/ml incubated for 24 hrs serial dilution method; assay type: functional, organism-based
Escherichia coli [21] = assay: Antibacterial activity against Escherichia coli 1356 at 64 ug/ml incubated for 24 hrs serial dilution method; assay type: functional, organism-based
Staphylococcus aureus [22] = assay: Antibacterial activity against Staphylococcus aureus KCTC 503 at 64 ug/ml incubated for 24 hrs serial dilution method; assay type: functional, organism-based
Staphylococcus aureus [23] = assay: Antibacterial activity against quinolone-resistant Staphylococcus aureus CCARM 3505 at 64 ug/ml incubated for 24 hrs serial dilution method; assay type: functional, organism-based
Staphylococcus aureus [24] = assay: Antibacterial activity against Staphylococcus aureus RN 4220 at 64 ug/ml incubated for 24 hrs serial dilution method; assay type: functional, organism-based
Staphylococcus aureus [25] = assay: Antibacterial activity against Staphylococcus aureus KCTC 209 at 64 ug/ml incubated for 24 hrs serial dilution method; assay type: functional, organism-based
Staphylococcus aureus [26] = assay: Antibacterial activity against multidrug-resistant Staphylococcus aureus CCARM 3167 at 64 ug/ml incubated for 24 hrs serial dilution method; assay type: functional, organism-based
Staphylococcus aureus [27] = assay: Antibacterial activity against quinolone-resistant Staphylococcus aureus CCARM 3519 at 64 ug/ml incubated for 24 hrs serial dilution method; assay type: functional, organism-based

SMILES | Ratio (Staphylococcus aureus [1]) | MIC (Staphylococcus aureus [2]) [µg/mL] | MIC (Staphylococcus aureus [3]) [µg/mL] | Ratio (Staphylococcus aureus [4]) | MIC (Staphylococcus aureus [5]) [µg/mL] | MIC (Staphylococcus aureus [6]) [µg/mL] | MIC (Staphylococcus aureus [7]) [µg/mL] | Ratio (Staphylococcus aureus [8]) | MIC (Staphylococcus aureus [9]) [µg/mL] | MIC (Staphylococcus aureus [10]) [µg/mL] | Ratio (Staphylococcus aureus [11]) | Ratio (Staphylococcus aureus [12]) | Activity (Staphylococcus aureus [20]) | Activity (Escherichia coli [21]) | Activity (Staphylococcus aureus [22]) | Activity (Staphylococcus aureus [23]) | Activity (Staphylococcus aureus [24]) | Activity (Staphylococcus aureus [25]) | Activity (Staphylococcus aureus [26]) | Activity (Staphylococcus aureus [27]) | other results
Cc1nn(-c2ccccc2)c(Oc2ccc(Br)cc2)c1/C=C1\SC(=S)N([C@@H](Cc2c[nH]c3ccccc23)C(=O)O)C1=O | 4 | > 64 | 2 (≈ 3.03 µM) | 64 | 1 (≈ 1.52 µM) | > 64 | 1 (≈ 1.52 µM) | 64 | 1 (≈ 1.52 µM) | 1 (≈ 1.52 µM) | 4 | 64 |  |  |  |  |  |  |  |  | Ratio (Staphylococcus aureus [13]): 4; Ratio (Staphylococcus aureus [14]): 4; MIC (Escherichia coli [15]): > 64 µg/mL; Ratio (Staphylococcus aureus [16]): 64
Cc1nn(-c2ccccc2)c(Oc2ccc(Cl)cc2Cl)c1/C=C1\SC(=S)N([C@@H](Cc2ccccc2)C(=O)O)C1=O | 8 | > 64 | 2 (≈ 3.28 µM) | 32 | 2 (≈ 3.28 µM) | > 64 | 1 (≈ 1.64 µM) | 32 | 2 (≈ 3.28 µM) | 1 (≈ 1.64 µM) | 8 | 32 |  |  |  |  |  |  |  |  | Activity (HeLa [17]): Non-toxic; IC50 at 48 h [18]: 3.54 µg/mL (≈ 5.8 µM); Activity (HeLa [19]): Non-toxic; Ratio (Staphylococcus aureus [13]): 8; Ratio (Staphylococcus aureus [14]): 8; MIC (Escherichia coli [15]): > 64 µg/mL; Ratio (Staphylococcus aureus [16]): 32
Cc1ccc(Oc2c(/C=C3\SC(=S)N([C@@H](Cc4c[nH]c5ccccc45)C(=O)O)C3=O)c(C)nn2-c2ccccc2)c(C)c1 | 4 | > 64 | 2 (≈ 3.29 µM) | 64 | 1 (≈ 1.64 µM) | > 64 | 1 (≈ 1.64 µM) | 64 | 1 (≈ 1.64 µM) | 1 (≈ 1.64 µM) | 4 | 64 |  |  |  |  |  |  |  |  | Ratio (Staphylococcus aureus [13]): 4; Ratio (Staphylococcus aureus [14]): 4; MIC (Escherichia coli [15]): > 64 µg/mL; Ratio (Staphylococcus aureus [16]): 64
Cc1nn(-c2ccccc2)c(Oc2cccc(Cl)c2)c1C=O |  |  |  |  |  |  |  |  |  |  |  |  | inactive | inactive | inactive | inactive | inactive | inactive | inactive | inactive | 
Cc1nn(-c2ccccc2)c(Oc2ccc(Br)cc2)c1C=O |  |  |  |  |  |  |  |  |  |  |  |  | inactive | inactive | inactive | inactive | inactive | inactive | inactive | inactive | 
Cc1ccccc1Oc1c(C=O)c(C)nn1-c1ccccc1 |  |  |  |  |  |  |  |  |  |  |  |  | inactive | inactive | inactive | inactive | inactive | inactive | inactive | inactive | 
Cc1nn(-c2ccccc2)c(Oc2ccc(Cl)cc2Cl)c1/C=C1\SC(=S)N([C@@H](Cc2c[nH]c3ccccc23)C(=O)O)C1=O | 4 | > 64 | 2 (≈ 3.08 µM) | 64 | 1 (≈ 1.54 µM) | > 64 | 1 (≈ 1.54 µM) | 64 | 1 (≈ 1.54 µM) | 1 (≈ 1.54 µM) | 4 | 64 |  |  |  |  |  |  |  |  | Activity (HeLa [17]): Non-toxic; IC50 at 48 h ([18]; read-out: IC50): 5.76 µg/mL (≈ 8.87 µM); Activity (HeLa [19]): Non-toxic; Ratio (Staphylococcus aureus [13]): 4; Ratio (Staphylococcus aureus [14]): 4; MIC (Escherichia coli [15]): > 64 µg/mL; Ratio (Staphylococcus aureus [16]): 64
Cc1nn(-c2ccccc2)c(Oc2ccc(F)cc2)c1C=O |  |  |  |  |  |  |  |  |  |  |  |  | inactive | inactive | inactive | inactive | inactive | inactive | inactive | inactive | 
Cc1nn(-c2ccccc2)c(Oc2ccccc2)c1C=O |  |  |  |  |  |  |  |  |  |  |  |  | inactive | inactive | inactive | inactive | inactive | inactive | inactive | inactive | 
COc1ccc(Oc2c(C=O)c(C)nn2-c2ccccc2)cc1 |  |  |  |  |  |  |  |  |  |  |  |  | inactive | inactive | inactive | inactive | inactive | inactive | inactive | inactive | 
